Laboratory results as given in ChEMBL document CHEMBL1132564, “Antitumor benzothiazoles. 7. Synthesis of 2-(4-acylaminophenyl)benzothiazoles and investigations into the role of acetylation in the antitumor activities of the parent amines” (J Med Chem, 1999).

Assays:
MDA-MB-468 = experiment: In vitro antitumor activity against MDA-468 carcinoma cell line.; format: functional, cell-based; settings: Homo sapiens
Outline: (§1)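 MTT assay, 7-day format: 250–300 cells/well, adhered 24 h drug-free, then compound 1 pM–100 μM (n = 8), final DMSO <0.25%; RPMI 1640/10% FCS, 37 °C, 5% CO2. MTT added after exposure, 4 h, formazan dissolved in DMSO–glycine (4:1), absorbance 550 nm.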

MCF7 = experiment: In vitro antitumor activity against MCF-7 carcinoma cell line.; format: functional, cell-based; settings: Homo sapiens; outline: as §1
Homo sapiens = experiment: In vitro concentration to reduce colony formation of human tumor xenografts to 30% of the control; format: functional
Outline: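 Clonogenic colony-formation assay using cells from 22 human tumor xenografts, tested at 0.1, 1.0 and 10 μg/mL; colony inhibition expressed as T/C, with T/C < 30% scored active; IC70 concentration reported.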

NCI [1] = experiment: In vitro antitumor activity against carcinoma cell lines by 6-day assay; format: functional, Homo sapiens
Outline: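 NCI 60-cell-line panel, sulforhodamine B protein stain. Seeding density set per line's growth; 24 h drug-free incubation, then test agent at five 10-fold dilutions up to 10^-4 M for 6 days of exposure. Growth inhibition derived from change in protein-stain optical density; log GI50 reported.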

NCI [2] = experiment: In vitro antitumor activity against carcinoma cell lines by 2-day assay; format: functional, Homo sapiens
Outline: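 NCI panel sulforhodamine B assay: line-specific seeding, 24 h drug-free, then five 10-fold dilutions (top 10^-4 M) for 2 days; growth inhibition from protein-stain optical density change; mean log GI50 across panel.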

Compound | IC50 (MDA-MB-468) | IC50 (MCF7) | Mean IC70 (Homo sapiens) | Mean log GI50 (NCI [1]) | Mean log GI50 (NCI [2])
CC(=O)N(C(C)=O)c1ccc(-c2nc3ccccc3s2)cc1 | > 100 nM | > 100 nM | – | – | –
Nc1ccc(-c2nc3ccccc3s2)cc1I | < 1 nM | < 1 nM | 6.1 µg/mL | -5.12 M | -4.75 M
Nc1ccc(-c2nc3ccccc3s2)cc1 | > 10 nM | > 10 nM | 10 µg/mL | – | -4.76 M
CC(=O)N(C(C)=O)c1ccc(-c2nc3ccccc3s2)cc1C | > 10000 nM | > 10000 nM | – | – | –
CC(=O)Nc1ccc(-c2nc3ccccc3o2)cc1 | > 10000 nM | > 10000 nM | – | – | -4.27 M
CC(=O)Nc1ccc(-c2nc3ccccc3[nH]2)cc1 | > 10000 nM | > 10000 nM | – | – | –
O=C(Nc1ccc(-c2nc3ccccc3s2)cc1)c1ccccc1 | > 1000 nM | > 1000 nM | – | – | –
CC(=O)Nc1ccc(-c2nc3ccccc3s2)cc1 | > 100 nM | > 100 nM | – | – | -4.4 M
CC(=O)Nc1ccc(-c2nc3ccccc3s2)cc1I | > 100 nM | > 100 nM | – | – | -4.7 M
Nc1ccc(-c2nc3ccccc3s2)cc1Cl | < 1 nM | < 1 nM | – | -5.26 M | -4.75 M
O=C(CCl)Nc1ccc(-c2nc3ccccc3s2)cc1 | > 100 nM | > 10 nM | 3.5 µg/mL | – | -5.7 M
C/C(S)=N/c1ccc(-c2nc3ccccc3s2)cc1 | > 100 nM | > 100 nM | – | – | –
CC(=O)Nc1ccc(-c2nc3ccccc3s2)cc1Br | > 100 nM | > 10 nM | – | – | -4.52 M
